CAL PDZ FP-1: inhibitors of human CAL PDZ peptide binding; Q9HD26; purified CAL PDZ, TMR-peptide fluorescence polarization, 1 h; inhibition, % at 20 µM; hit rate 0.02% among 330,000; AID 504414;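 active means highest replicate inhibition of at least 40%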
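System: tagged CAL PDZ domain. Schedule: 1 h room-temperature incubation prior to read. Signal: fluorescence polarization (mP). Measure: percent inhibition from loss of millipolarization.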
CAL PDZ FP-2: inhibitors of human CAL PDZ peptide binding; inhibition, % at 24.9 µM; Q9HD26; AID 602252; purified CAL PDZ, TMR-peptide fluorescence polarization, 1 h; hit rate 0.92% among 300,000;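 active means mean inhibition of at least 30% with at least half of replicates also reaching 30%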
LANA DNA inh: inhibitors of KSHV LANA C-terminal domain DNA binding; hit rate 0.078% among 340,000; MBP-C-LANA/FAM-LBS DNA binding, fluorescence polarization; inhibition, % at 9 µM;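 active means highest replicate inhibition at or above 60% at 9 µM, even if other replicates fall short; inactive means all replicates below 60% inhibition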
miR-122 sensor: blocks miR-122 activity in Huh7 sensor cells; Huh7 miR-122 Renilla luciferase sensor, 48 h; neutral wells = 0, positive control = 100; activation (reporter increase), % at 12.5 µM; hit rate 0.3% among 340,000; AID 602342;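 active means mean replicate activation score at least 90 and every replicate individually at or above 90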;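 further: higher luciferase means less miR-122 activity so hits act as miR-122 inhibitors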
Keap1-Nrf2 PPI: inhibitors of human Keap1-Nrf2 protein-protein interaction | hit rate 0.15% among 340,000 | inhibition, % at 9.4 µM | Q14145 | AID 504523 | Keap1 Kelch-Nrf2 peptide fluorescence polarization, 1536-well; in the data active means inhibition above about 12%;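 further: human Keap1 Kelch domain with fluorescein labeled Nrf2 9mer peptide probe; higher means more block of Keap1 binding to Nrf2 peptide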
Target sequence (Q14145 whole entry, looked up, the tested form may be a part): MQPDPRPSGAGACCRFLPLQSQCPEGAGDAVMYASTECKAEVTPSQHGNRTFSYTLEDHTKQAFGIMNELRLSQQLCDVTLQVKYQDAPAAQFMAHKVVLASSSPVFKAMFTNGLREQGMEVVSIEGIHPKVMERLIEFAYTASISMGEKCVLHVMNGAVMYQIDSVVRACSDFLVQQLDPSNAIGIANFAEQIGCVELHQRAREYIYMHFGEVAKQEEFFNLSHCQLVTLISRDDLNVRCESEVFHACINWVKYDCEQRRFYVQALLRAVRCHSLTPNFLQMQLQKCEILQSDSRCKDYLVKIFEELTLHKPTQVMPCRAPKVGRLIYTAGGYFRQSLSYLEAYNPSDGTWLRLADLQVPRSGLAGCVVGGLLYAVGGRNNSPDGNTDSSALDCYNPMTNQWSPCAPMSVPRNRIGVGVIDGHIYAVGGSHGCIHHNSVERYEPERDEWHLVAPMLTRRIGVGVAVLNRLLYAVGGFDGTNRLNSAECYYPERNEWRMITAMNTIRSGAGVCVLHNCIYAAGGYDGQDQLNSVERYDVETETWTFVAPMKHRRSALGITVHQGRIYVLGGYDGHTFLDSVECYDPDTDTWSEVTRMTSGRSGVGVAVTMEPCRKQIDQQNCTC
A number is an active result; i = inactive; nt = not tested or not shown; + = active, no number; [ ] = dose if it differs, or a comment. Most compounds without a hit are left out; they make up all but 1.1% or so of the library.

SMILES | CAL PDZ FP-1 | CAL PDZ FP-2 | LANA DNA inh | miR-122 sensor | Keap1-Nrf2 PPI
C[C@H](CO)N1C[C@H](C)[C@@H](CN(C)C(=O)C2CCCCC2)Oc2cc(C3=CCCCC3)ccc2S1(=O)=O | nt | nt | nt | i | nt
Cc1ccc(CS(=O)Cc2ccc(C(=O)NCc3ccccc3)o2)cc1 (configuration not stated) | i | i | i | i | i
CC(C)c1ccc(NC(=O)c2n[nH]c(=O)c3ccccc23)cc1 | i | 35.4 | i | i | i
COC(=O)c1ccc(NC(=O)c2sc3nc(-c4ccccc4)cn3c2C)cc1 | i | nt | i | i | i
CNC[C@@H]1Oc2ccc(NC(=O)Nc3ccc4c(c3)OCO4)cc2CC(=O)N([C@H](C)CO)C[C@H]1C | nt | nt | nt | i | nt
O=C(Nc1ccc2c(c1)OCO2)N[C@H]1CC[C@H](CCNC(=O)C2CC2)O[C@@H]1CO | nt | nt | nt | i | nt
COc1cc(NS(=O)(=O)c2ccc(NC(=S)Nc3ccccc3)cc2)nc(OC)n1 | 111 | i | i | i | i
O=C(Nc1ccccc1F)N1C[C@@H]2[C@H](c3ccccc31)[C@@H](CO)N2C(=O)C1CC1 | nt | nt | nt | i | nt
CCC(=O)Nc1cccc(NC(=O)c2ccc3c(c2)OCO3)c1 | i | 50 | i | i | i
CCNc1ccc(C(=O)NN=C2CCCC2)cc1[N+](=O)[O-] | i | 32 | i | nt | i
CC(=O)Nc1ccccc1NC(=O)C/C(C)=N/NC(=O)c1ccc([N+](=O)[O-])c(Cl)c1 | i | 30 | i | i | i
Cc1ccnc(SCC(=O)c2cc3ccccc3o2)n1 | i | i | 74.2 | nt | i
N#C/C(=C(/O)c1ccc2c(c1)OCO2)c1nc2cc(C(F)(F)F)ccc2s1 | i | 43 | i | i | i
Cc1ccc([C@H]2C(C(=O)O)=CC[C@@H](c3ccc(C)cc3)N2S(=O)(=O)c2ccc(C)cc2)cc1 | i | i | i | i | i
Cc1sc2ncnc(N3CCC(C(=O)NNC(=O)c4ccccc4Cl)CC3)c2c1C | i | 37.0 | i | i | i
Cc1noc(NS(=O)(=O)c2ccc(NC(=O)c3ccc(N(C)C)cc3)cc2)c1C | i | 57.7 | i | i | i
CC1CN(S(=O)(=O)c2ccc(CN3C(=O)c4cccnc4C3=O)s2)c2ccccc2O1 (configuration not stated) | i | 52 | i | i | i
O=C(CSc1nnc(-c2ccc(Br)cc2)n1C1CCCCC1)N1CCCC1 | i | 56 | i | i | i
O=C(C[C@@H]1CC[C@H]2[C@@H](COC[C@@H](O)CN2S(=O)(=O)c2ccccc2)O1)NCCN1CCCCC1 | nt | nt | nt | i | nt
CCN(CC(=O)Nc1cccc(OC)c1)CC(=O)Nc1ccc(C)cc1Cl | nt | 66 | i | nt | i
O=C(Cc1ccccc1)OCC(=O)c1cccc([N+](=O)[O-])c1 | i | 47 | i | i | i
COc1ccc(C)cc1S(=O)(=O)Nc1cccc(C)c1 | i | i | i | nt | i
CCOC(=O)c1c(S(=O)(=O)NCc2cccs2)c(C)n(C)c1C | i | i | i | i | i
CC(Sc1nc2ccccc2s1)C(=O)NCc1ccc2c(c1)OCO2 (configuration not stated) | i | i | i | i | i
Nc1nc(-c2cccnc2)nc2sc3c(c12)CCCC3 | i | i | i | nt | i
SMILES | CAL PDZ FP-1 | CAL PDZ FP-2 | LANA DNA inh | miR-122 sensor | Keap1-Nrf2 PPI
C=CCn1c(SCC(=O)NC2CCCCC2)nnc1-c1ccccn1 | i | 122 | i | i | i
CCNC(=O)[C@H]1[C@H](CO)[C@H]2Cn3c(ccc(-c4ccccc4)c3=O)[C@@H]1N2C(=O)C1CC1 | nt | nt | nt | i | nt
Cn1c(N)c(C(=O)COC(=O)c2ccccn2)c(=O)n(C)c1=O | i | i | i | i | i
O=C(Nc1ccc2c(c1)[C@@H]1C[C@H](CC(=O)N3CCc4ccccc4C3)O[C@H](CO)[C@@H]1O2)NC1CCCC1 | nt | nt | nt | i | nt
COc1ccc2oc(C(=O)N3CCc4ccccc43)c(C)c2c1 | i | i | i | 137 | i
CCOC(=O)CSc1nc2cc(C(=O)NCC3CCCO3)ccc2c(=O)n1Cc1ccco1 (configuration not stated) | i | i | i | i | i
COC(=O)c1sccc1NC(=S)Nc1ccc(F)cc1 | i | nt | i | 147 | i
O=C(O[C@@H]1OC2COC(=O)c3cc(O)c(O)c(O)c3-c3c(cc(O)c(O)c3O)C(=O)O[C@@H]([C@H]1O)[C@@H]2O)c1cc(O)c(O)c(O)c1 | i | i | 121 | i | nt
COCCOCC(O)CN1CCN(c2ccc(C)cc2)CC1 (configuration not stated) | i | i | i | i | i
Cc1noc(C)c1NC(=O)Nc1ccc2c(c1)CC(=O)N([C@@H](C)CO)C[C@@H](C)[C@H](CN(C)Cc1ccc(Cl)c(Cl)c1)O2 | nt | nt | nt | i | nt
C[C@H](CO)N1C[C@H](C)[C@@H](CN(C)Cc2ccc(C(=O)Nc3ccccc3N)cc2)Oc2c(NC(=O)Nc3ccccc3)cccc2C1=O | nt | nt | nt | 97[16.7 µM] | nt
Cc1ccc(N2CCN(CCCCN3C(=O)C4CCCN4C3=O)CC2)cc1 (configuration not stated) | i | 63.0 | i | nt | i
CN1CC=C2C(C#N)=C(N)C(C#N)(C#N)C(CCc3ccccc3)C2C1 (configuration not stated) | i | i | i | i | 20.4
CCCCSc1cc(C)nc(N)n1 | i | 39 | i | nt | i
C[C@@H]1CN([C@H](C)CO)C(=O)c2cc(NC(=O)Cc3ccccc3)ccc2O[C@@H](C)CCCCO[C@@H]1CN(C)C(=O)c1ccncc1 | nt | nt | nt | i | nt
Cc1ccc([C@@H]2CC=C(C(=O)O)[C@H](c3ccccc3)N2S(=O)(=O)c2ccc(C)cc2)cc1 | i | 50.2 | i | nt | i
CCCNC(=O)[C@@H]1[C@@H](CO)[C@@H]2Cn3c(ccc(/C=C/c4ccccc4)c3=O)[C@H]1N2C(=O)c1ccccc1 | nt | nt | nt | i | nt
O=C(CNS(=O)(=O)c1ccccc1)OCC(=O)c1cccc([N+](=O)[O-])c1 | i | i | i | i | i
CN1C(=O)c2cc(NC(=O)NCc3ccccc3)ccc2OC[C@H]2O[C@H](CC(=O)NCC3CCCCC3)CC[C@H]21 | nt | nt | nt | i | nt
COc1ccc(NC(=O)Nc2ccc3c(c2)C(=O)N([C@H](C)CO)C[C@H](C)[C@H](CN(C)Cc2ccccc2)OCCCC[C@@H](C)O3)cc1 | nt | nt | nt | i | nt
COc1cc2[nH]c(=S)n(Cc3ccc(C)cc3)c(=O)c2cc1OC | i | 40 | i | nt | i
O=[N+]([O-])c1cccnc1N/N=C/c1ccccc1O | i | 76.3 | i | i | i
CCCCNC(=O)N(O)C1N(/N=C/c2ccccc2F)C(=S)SC1(C)C (configuration not stated) | i | i | i | 116 | i
O=C(NCC[C@H]1CC[C@H](NS(=O)(=O)c2ccc(F)cc2)[C@@H](CO)O1)Nc1ccc(Cl)cc1 | nt | nt | nt | i | nt
COc1ccccc1N(C(C)=O)c1nc(C)cc(C)c1C#N | i | 31 | i | i | i
COc1ccc(C2NCCc3cc(OC)c(OC)cc32)cc1OC (configuration not stated) | i | 60 | i | i | i
COc1ccc(NC(=O)CN(C)C(=O)c2cn(-c3ccccc3)nc2-c2cccs2)cc1 | i | i | i | i | i

Screens (PubChem BioAssay)
